Tests used:
[1] = species on record: Rattus norvegicus; assay: [3H]5-HT reuptake inhibition in Rat brain synaptosomes.; assay type: functional
[2] = target: 5-hydroxytryptamine receptor 1B (Rattus norvegicus, UniProt P28564); assay: Binding affinity towards 5-hydroxytryptamine 1B receptor in rat frontal cortex using [125I]iodocyanopindolol as radio-ligand.; assay type: tissue-based
[3] = target: T1, 5-hydroxytryptamine receptor 1A (Rattus norvegicus, UniProt P19327); assay: Binding affinity towards 5-hydroxytryptamine 1A receptor in rat hippocampus using [3H]8-OH-DPAT as radio-ligand.
T1 sequence (P19327 whole entry): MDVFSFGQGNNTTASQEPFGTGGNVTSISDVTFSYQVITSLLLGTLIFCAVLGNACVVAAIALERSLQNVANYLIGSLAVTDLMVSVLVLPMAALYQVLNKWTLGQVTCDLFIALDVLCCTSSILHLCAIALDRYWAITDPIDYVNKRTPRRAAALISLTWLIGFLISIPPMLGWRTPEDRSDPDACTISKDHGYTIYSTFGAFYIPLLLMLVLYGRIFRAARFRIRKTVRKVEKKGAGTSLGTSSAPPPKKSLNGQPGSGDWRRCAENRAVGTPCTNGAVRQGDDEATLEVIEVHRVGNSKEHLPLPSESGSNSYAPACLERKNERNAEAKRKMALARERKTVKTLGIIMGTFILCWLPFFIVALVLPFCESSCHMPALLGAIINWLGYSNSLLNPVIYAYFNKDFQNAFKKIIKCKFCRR

[4] = species on record: Oryctolagus cuniculus; assay: Inhibition of the contractile responses elicited by sumatriptan in rabbit saphenous vein (RSV); assay type: functional; settings: read-out: pA2 (converted)
Procedure, shortened: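 Isolated rabbit saphenous vein segments held in organ baths. Each segment received two sumatriptan concentration-response curves, the second after 60 min incubation with antagonist or control vehicle. Apparent pA2 was calculated from a single antagonist concentration in at least 3 preparations.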

[5] = species on record: Cavia porcellus; assay: Sumatriptan induced inhibition of potassium evoked [3H]5-HT release from guinea pig cortex slices; assay type: functional
Procedure, shortened: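 Cortex slices from male Dunkin-Hartley guinea pigs were loaded with [3H]5-HT for 30 min, then given potassium stimulation. Sumatriptan 3 µM alone (control), or with test compound at 30 nM, 300 nM or 3 µM, was superfused before and during S2. Basal-subtracted S2/S1 ratio is expressed as % of the sumatriptan-only ratio. Mean (±SEM) of 3-4 determinations.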

Sequence of 5-hydroxytryptamine receptor 1B (P28564 whole entry): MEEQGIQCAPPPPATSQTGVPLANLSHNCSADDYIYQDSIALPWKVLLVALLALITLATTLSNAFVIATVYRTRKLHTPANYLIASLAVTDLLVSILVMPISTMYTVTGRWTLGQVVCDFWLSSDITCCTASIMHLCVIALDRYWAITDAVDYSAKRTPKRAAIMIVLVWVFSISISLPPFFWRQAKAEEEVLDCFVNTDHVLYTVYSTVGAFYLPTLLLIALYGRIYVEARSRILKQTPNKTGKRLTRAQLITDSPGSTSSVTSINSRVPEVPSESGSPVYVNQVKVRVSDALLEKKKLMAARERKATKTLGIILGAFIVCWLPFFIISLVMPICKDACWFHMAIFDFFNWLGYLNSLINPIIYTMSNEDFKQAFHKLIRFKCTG

| SMILES | IC50 [1] [nM] | IC50 [2] [nM] | IC50 [3] [nM] | Kb [4] [nM] | Release [5] [%] |
| --- | --- | --- | --- | --- | --- |
| COc1ccc(NC(=O)NCCc2c[nH]c3ccc(O)cc23)cc1N1CCN(C)CC1 | 314 | 467 | 57 | – | – |
| NC(=O)c1ccc2[nH]cc(C3CCNCC3)c2c1 | > 100 | – | – | – | – |
| NCCN1CCC(c2c[nH]c3cc(F)ccc23)CC1 | 11 | – | – | – | – |
| Fc1ccc2[nH]cc(CCCCN3CCNCC3)c2c1 | 0.15 | – | – | – | – |
| COc1ccc(NC(=O)N2CCc3[nH]c4ccc(F)cc4c3C2)cc1N1CCN(C)CC1 | 469 | 567 | > 800 | – | – |
| COc1ccc(NC(=O)N2CCN(CCCCc3c[nH]c4ccc(F)cc34)CC2)cc1N1CCN(C)CC1 | 0.7 | 77 | 50 | 20 | 120 |
| COc1ccc(NC(=O)N2CCC(c3c[nH]c4ccccc34)CC2)cc1N1CCN(C)CC1 | 200 | 50 | 400 | 20 | 127 |
| CN1CCC2(CC1)COc1ccc(NC(=O)NCCN3CCC(c4c[nH]c5cc(F)ccc45)CC3)cc12 | 2.2 | 300 | 700 | – | – |
| Cc1nc(-c2ccc(-c3ccc(C(=O)Nc4ccc5c(c4)C4(CCN(C)CC4)CO5)cc3)c(C)c2)no1 | > 1000 | 2.1 | – | – | 134 |
| Fc1ccc2[nH]c3c(c2c1)CNCC3 | > 100 | – | – | – | – |
| COc1ccc(NC(=O)N2CCC(c3c[nH]c4cccc(F)c34)CC2)cc1N1CCN(C)CC1 | 65 | 50 | 300 | 2 | 145 |
| COc1ccc(NC(=O)NCCN2CCC(c3c[nH]c4cc(F)ccc34)CC2)cc1N1CCN(C)CC1 | 1.9 | 223 | 160 | – | – |
| c1ccc2c(C3CCNCC3)c[nH]c2c1 | 60 | – | – | – | – |
| COc1ccc(NC(=O)NCCc2c[nH]c3ccc(F)cc23)cc1N1CCN(C)CC1 | 387 | 63 | 27 | 20 | 134 |
| COc1ccc(NC(=O)N2CCC(c3c[nH]c4ccc(F)cc34)CC2)cc1N1CCN(C)CC1 | 21 | 85 | 367 | 15.8 | 151 |
| COc1ccc(N)cc1N1CCN(C)CC1 | > 1000 | – | – | – | – |
| COc1ccc(NC(=O)N2CCC(c3c[nH]c4ccc(C(N)=O)cc34)CC2)cc1N1CCN(C)CC1 | 472 | 113 | 17 | 15.8 | 217 |

| SMILES | IC50 [1] [nM] | IC50 [2] [nM] | IC50 [3] [nM] | Kb [4] [nM] | Release [5] [%] |
| --- | --- | --- | --- | --- | --- |
| CN1CCC2(CC1)COc1ccc(N)cc12 | > 1000 | – | – | – | – |
| NCCc1c[nH]c2ccc(F)cc12 | 130 | – | – | – | – |
| Fc1ccc2[nH]cc(C3CCNCC3)c2c1 | 55 | – | – | – | – |
| Fc1ccc2[nH]cc(C3CCNC3)c2c1 (stereo not drawn) | 45 | – | – | – | – |
| CN1CCC2(CC1)COc1ccc(NC(=O)N3CCC(c4c[nH]c5ccc(F)cc45)CC3)cc12 | 0.2 | 23 | > 200 | 50.1 | 125 |
| COc1ccc(N)cc1OCCN(C)C | > 1000 | – | – | – | – |
| Fc1cccc2[nH]cc(C3CCNCC3)c12 | 60 | – | – | – | – |
| COc1ccc(NC(=O)N2CCC(c3c[nH]c4cc(F)ccc34)CC2)cc1N1CCN(C)CC1 | 49 | 80 | 667 | 25.1 | 169 |
| COc1ccc(NC(=O)NCCN2CCC(c3c[nH]c4cc(F)ccc34)CC2)cc1OCCN(C)C | 1.2 | 133 | 233 | – | – |
| COc1ccc(NC(=O)N2CCC(c3c[nH]c4ccc(F)cc34)C2)cc1N1CCN(C)CC1 (stereo not drawn) | 106 | 233 | 100 | – | – |
| COc1ccc(NC(=O)N2CCC(CCc3c[nH]c4ccccc34)CC2)cc1N1CCN(C)CC1 | 10 | 120 | > 300 | 20 | 121 |
| Fc1ccc2c(C3CCNCC3)c[nH]c2c1 | 20 | – | – | – | – |
| COc1ccc(NC(=O)N2CCC(c3c[nH]c4ccc(F)cc34)CC2)cc1OCCN(C)C | 4 | 633 | > 500 | – | – |
| N#Cc1ccc2[nH]cc(C3CCNCC3)c2c1 | 58 | – | – | – | – |
| COc1ccc(NC(=O)N2CCC(c3c[nH]c4ccc(C#N)cc34)CC2)cc1N1CCN(C)CC1 | 1.9 | 267 | 233 | 10 | 167 |
| COc1ccc(NC(=O)c2ccc(-c3ccc(-c4noc(C)n4)cc3C)cc2)cc1N1CCN(C)CC1 [GR-127935] | 1000 | – | 360 | 0.398 | 114 |
| c1ccc2c(CCC3CCNCC3)c[nH]c2c1 [INDALPINE] | 1 | – | – | – | – |
